Legend:
Renin = target: T1, Renin (Homo sapiens, UniProt P00797); assay: The compound was tested in vitro for inhibition of human plasma renin.; format: cell-free
T1 sequence (P00797 whole entry): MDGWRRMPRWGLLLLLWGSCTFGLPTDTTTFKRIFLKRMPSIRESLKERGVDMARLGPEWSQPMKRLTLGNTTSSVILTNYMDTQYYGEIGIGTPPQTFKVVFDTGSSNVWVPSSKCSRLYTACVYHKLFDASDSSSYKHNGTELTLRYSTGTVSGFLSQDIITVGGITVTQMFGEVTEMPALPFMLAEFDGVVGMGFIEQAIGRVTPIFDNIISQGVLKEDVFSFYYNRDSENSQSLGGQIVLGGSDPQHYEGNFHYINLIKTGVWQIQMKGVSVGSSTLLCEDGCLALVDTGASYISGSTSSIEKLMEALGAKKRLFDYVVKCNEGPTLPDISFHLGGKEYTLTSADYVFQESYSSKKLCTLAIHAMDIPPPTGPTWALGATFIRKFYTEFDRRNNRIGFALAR
Summary of the method: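 Lyophilized human plasma was reconstituted in distilled water on the assay day. Angiotensin I was measured by radioimmunoassay (commercial kit) at pH 7.4 in phosphate buffer, 37 °C, with PMSF to block angiotensinases. Inhibitors came from a 1 mM DMF stock serially diluted to 3–5 concentrations, run in duplicate and averaged. IC50 was calculated by linear regression.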

[1] = Peak change in heart rate (average) at the dose of 0.34 mg/kg administered through intravenously in Rhesus monkeys.; format: functional, Cercopithecidae; conditions: route intravenous
Summary of the method: (§1)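 Conscious male and female rhesus monkeys kept on a low-sodium diet, given furosemide the evening before, and fasted 18 h before and during the study. MAP was read directly and blood drawn for PRA through chronic arterial access ports. Compound was given IV via venous catheter in 0.05% acetic acid/5% dextrose/H2O, 20 min after a vehicle control. Time courses were plotted and peak changes taken; N = 2.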

[2] = Inhibition of plasma renin determined at Peak change in mean arterial pressure at the dose of 0.34 mg/kg administered through intravenously in Rhesus monkeys.; format: functional; conditions: Cercopithecidae, route intravenous; summary of the method: as §1
[3] = Peak change in mean arterial pressure (average) at the dose of 0.34 mg/kg administered through intravenously in Rhesus monkeys.; format: functional, Cercopithecidae, Artery; conditions: route intravenous; summary of the method: as §1
[4] = Peak change in heart rate (average) at the dose of 0.42 mg/kg administered through intravenously in Rhesus monkeys.; format: functional, Cercopithecidae; conditions: route intravenous; summary of the method: as §1
[5] = Peak change in mean arterial pressure (average) at the dose of 0.42 mg/kg administered through intravenously in Rhesus monkeys.; format: functional, Cercopithecidae, Artery; conditions: route intravenous; summary of the method: as §1
[6] = Inhibition of plasma renin determined at Peak change in mean arterial pressure at the dose of 0.42 mg/kg administered through intravenously in Rhesus monkeys.; format: functional; conditions: Cercopithecidae, route intravenous; summary of the method: as §1
[7] = Inhibition of plasma renin determined at Peak change in mean arterial pressure at the dose of 0.44 mg/kg administered through intravenously in Rhesus monkeys.; format: functional; conditions: Cercopithecidae, route intravenous; summary of the method: as §1
[8] = Peak change in mean arterial pressure (average) at the dose of 0.44 mg/kg administered through intravenously in Rhesus monkeys.; format: functional, Cercopithecidae, Artery; conditions: route intravenous; summary of the method: as §1
[9] = Peak change in heart rate (average) at the dose of 0.44 mg/kg administered through intravenously in Rhesus monkeys.; format: functional, Cercopithecidae; conditions: route intravenous; summary of the method: as §1
[10] = Inhibition of plasma renin determined at Peak change in mean arterial pressure at the dose of 0.40 mg/kg administered through intravenously in Rhesus monkeys.; format: functional; conditions: Cercopithecidae, route intravenous; summary of the method: as §1
[11] = Peak change in mean arterial pressure (average) at the dose of 0.40 mg/kg administered through intravenously in Rhesus monkeys.; format: functional, Cercopithecidae, Artery; conditions: dose 0.4 mg/kg; route intravenous; summary of the method: as §1
[12] = Peak change in heart rate (average) at the dose of 0.40 mg/kg administered through intravenously in Rhesus monkeys.; format: functional, Cercopithecidae; conditions: dose 0.4 mg/kg; route intravenous; summary of the method: as §1
[13] = Peak change in mean arterial pressure (average) at the dose of 0.88 mg/kg administered through intravenously in Rhesus monkeys.; format: functional, Cercopithecidae, Artery; conditions: route intravenous; summary of the method: as §1
[14] = Inhibition of plasma renin determined at Peak change in mean arterial pressure at the dose of 0.88 mg/kg administered through intravenously in Rhesus monkeys.; format: functional; conditions: Cercopithecidae, route intravenous; summary of the method: as §1
[15] = Peak change in heart rate (average) at the dose of 0.88 mg/kg administered through intravenously in Rhesus monkeys.; format: functional, Cercopithecidae; conditions: route intravenous; summary of the method: as §1
[16] = Inhibition of plasma renin determined at Peak change in mean arterial pressure at the dose of 0.39 mg/kg administered through intravenously in Rhesus monkeys.; format: functional; conditions: Cercopithecidae, route intravenous; summary of the method: as §1
[17] = Peak change in heart rate (average) at the dose of 0.39 mg/kg administered through intravenously in Rhesus monkeys.; format: functional, Cercopithecidae; conditions: route intravenous; summary of the method: as §1
[18] = Peak change in mean arterial pressure (average) at the dose of 0.39 mg/kg administered through intravenously in Rhesus monkeys.; format: functional, Cercopithecidae, Artery; conditions: route intravenous; summary of the method: as §1
[19] = Peak change in mean arterial pressure (average) at the dose of 0.35 mg/kg administered through intravenously in Rhesus monkeys.; format: functional, Cercopithecidae, Artery; conditions: route intravenous; summary of the method: as §1
[20] = Peak change in heart rate (average) at the dose of 0.35 mg/kg administered through intravenously in Rhesus monkeys.; format: functional, Cercopithecidae; conditions: route intravenous; summary of the method: as §1
[21] = Inhibition of plasma renin determined at Peak change in mean arterial pressure at the dose of 0.35 mg/kg administered through intravenously in Rhesus monkeys.; format: functional; conditions: Cercopithecidae, route intravenous; summary of the method: as §1
[22] = Peak change in heart rate (average) at the dose of 1.19 mg/kg administered through intravenously in Rhesus monkeys.; format: functional, Cercopithecidae; conditions: route intravenous; summary of the method: as §1
[23] = Inhibition of plasma renin determined at Peak change in mean arterial pressure at the dose of 1.19 mg/kg administered through intravenously in Rhesus monkeys.; format: functional; conditions: Cercopithecidae, route intravenous; summary of the method: as §1
[24] = Peak change in mean arterial pressure (average) at the dose of 1.19 mg/kg administered through intravenously in Rhesus monkeys.; format: functional, Cercopithecidae, Artery; conditions: route intravenous; summary of the method: as §1

Row | SMILES | IC50 (Renin) [nM] | also measured
1 | CC(C)(C)OC(=O)N[C@@H](Cc1ccccc1)C(=O)N[C@@H](Cc1c[nH]cn1)C(=O)N[C@@H](CC1CCCCC1)[C@@H](O)CSc1nnnn1CCc1ccncc1 | 31 | Peak deltaHR [1]: 1 beats min-1; inhibition in vivo at 0.34 mg/kg [2]: 95%; Peak deltaMAP [3]: -22 mmHg
2 | CC(C)(C)OC(=O)N[C@@H](Cc1ccccc1)C(=O)N[C@@H](Cc1c[nH]cn1)C(=O)N[C@@H](CC1CCCCC1)[C@@H](O)CSC1CCCCC1 | 289 | –
3 | CC(C)(C)OC(=O)N[C@@H](Cc1ccccc1)C(=O)N[C@@H](Cc1c[nH]cn1)C(=O)N[C@@H](CC1CCCCC1)[C@@H](O)CS(=O)(=O)c1nnnn1CCc1cc[n+]([O-])cc1 | 37 | inhibition in vivo at 0.4 mg/kg [10]: 98%; Peak deltaMAP [11]: -12 mmHg; Peak deltaHR [12]: 23 beats min-1
4 | C=CCn1c(SC[C@H](O)[C@H](CC2CCCCC2)NC(=O)[C@H](Cc2c[nH]cn2)NC(=O)[C@H](Cc2ccccc2)NC(=O)OC(C)(C)C)nnc1C(F)(F)F | 206 | –
5 | Cn1cnnc1SC[C@H](O)[C@H](CC1CCCCC1)NC(=O)[C@H](Cc1c[nH]cn1)NC(=O)[C@H](Cc1ccccc1)NC(=O)OC(C)(C)C | 81 | Peak deltaMAP [13]: -9 mmHg; inhibition in vivo at 0.88 mg/kg [14]: 90%; Peak deltaHR [15]: 17 beats min-1
6 | Cn1c(SC[C@H](O)[C@H](CC2CCCCC2)NC(=O)[C@H](Cc2c[nH]cn2)NC(=O)[C@H](Cc2ccccc2)NC(=O)OC(C)(C)C)nnc1C(F)(F)F | 39 | inhibition in vivo at 0.39 mg/kg [16]: 85%; Peak deltaHR [17]: -5 beats min-1; Peak deltaMAP [18]: -11 mmHg
7 | CN(C)CCn1nnnc1SC[C@H](O)[C@H](CC1CCCCC1)NC(=O)[C@H](Cc1cnc[nH]1)NC(=O)[C@H](Cc1ccccc1)NC(=O)OC(C)(C)C | 145 | –
8 | Cn1nc(C(F)(F)F)nc1SC[C@H](O)[C@H](CC1CCCCC1)NC(=O)[C@H](Cc1c[nH]cn1)NC(=O)[C@H](Cc1ccccc1)NC(=O)OC(C)(C)C | 392 | –
9 | CC(C)(C)OC(=O)N[C@@H](Cc1ccccc1)C(=O)N[C@@H](Cc1c[nH]cn1)C(=O)N[C@@H](CC1CCCCC1)[C@@H](O)CSc1nnc(Nc2ccccc2)s1 | 3310 | –
10 | C[n+]1ccc(CCn2nnnc2SC[C@H](O)[C@H](CC2CCCCC2)NC(=O)[C@H](Cc2c[nH]cn2)NC(=O)[C@H](Cc2ccccc2)NC(=O)OC(C)(C)C)cc1 | 678 | –

Second part, led by results:

Row | IC50 (Renin) [nM] | SMILES | also measured
11 | 240 | Cc1ccnc(SC[C@H](O)[C@H](CC2CCCCC2)NC(=O)[C@H](Cc2cnc[nH]2)NC(=O)[C@H](Cc2ccccc2)NC(=O)OC(C)(C)C)n1 | –
12 | 33 | CC(C)(C)OC(=O)N[C@@H](Cc1ccccc1)C(=O)N[C@@H](Cc1c[nH]cn1)C(=O)N[C@@H](CC1CCCCC1)[C@@H](O)CSc1nnnn1CCc1ccc(O)cc1 | –
13 | 39 | CC(C)(C)OC(=O)N[C@@H](Cc1ccccc1)C(=O)N[C@@H](Cc1c[nH]cn1)C(=O)N[C@@H](CC1CCCCC1)[C@@H](O)CSc1nnnn1CCN1CCOCC1 | Peak deltaHR [4]: -8 beats min-1; Peak deltaMAP [5]: -10.5 mmHg; inhibition in vivo at 0.42 mg/kg [6]: 90%
14 | 359 | CN1CCN(C(=O)Cn2nnnc2SC[C@H](O)[C@H](CC2CCCCC2)NC(=O)[C@H](Cc2c[nH]cn2)NC(=O)[C@H](Cc2ccccc2)NC(=O)OC(C)(C)C)CC1 | –
15 | 41 | CC(C)(C)OC(=O)N[C@@H](Cc1ccccc1)C(=O)N[C@@H](Cc1c[nH]cn1)C(=O)N[C@@H](CC1CCCCC1)[C@@H](O)CSc1nnc(C(F)(F)F)n1CCc1ccncc1 | inhibition in vivo at 0.44 mg/kg [7]: 93%; Peak deltaMAP [8]: -10 mmHg; Peak deltaHR [9]: -1 beats min-1
16 | 314 | CC(C)(C)OC(=O)N[C@@H](Cc1ccccc1)C(=O)N[C@@H](Cc1cnc[nH]1)C(=O)N[C@@H](CC1CCCCC1)[C@@H](O)CSc1nnnn1CC(=O)NCCN1CCOCC1 | –
17 | 207 | CCOC(=O)Cn1nnnc1SC[C@H](O)[C@H](CC1CCCCC1)NC(=O)[C@H](Cc1cnc[nH]1)NC(=O)[C@H](Cc1ccccc1)NC(=O)OC(C)(C)C | –
18 | 32 | Cn1nnnc1SC[C@H](O)[C@H](CC1CCCCC1)NC(=O)[C@H](Cc1c[nH]cn1)NC(=O)[C@H](Cc1ccccc1)NC(=O)OC(C)(C)C | Peak deltaMAP [19]: -9 mmHg; Peak deltaHR [20]: -5 beats min-1; inhibition in vivo at 0.35 mg/kg [21]: 89%
19 | 198 | CC(C)(C)OC(=O)N[C@@H](Cc1ccccc1)C(=O)N[C@@H](Cc1cnc[nH]1)C(=O)N[C@@H](CC1CCCCC1)[C@@H](O)CSc1ccccn1 | –
20 | 1290 | CN(C)CCNC(=O)Cn1nnnc1SC[C@H](O)[C@H](CC1CCCCC1)NC(=O)[C@H](Cc1c[nH]cn1)NC(=O)[C@H](Cc1ccccc1)NC(=O)OC(C)(C)C | –
21 | 124 | Cn1ccnc1SC[C@H](O)[C@H](CC1CCCCC1)NC(=O)[C@H](Cc1c[nH]cn1)NC(=O)[C@H](Cc1ccccc1)NC(=O)OC(C)(C)C | Peak deltaHR [22]: -3 beats min-1; inhibition in vivo at 1.19 mg/kg [23]: 75%; Peak deltaMAP [24]: -8.5 mmHg
22 | 708 | CC(C)(C)OC(=O)N[C@@H](Cc1ccccc1)C(=O)N[C@@H](Cc1c[nH]cn1)C(=O)N[C@@H](CC1CCCCC1)[C@@H](O)CSc1ncc2ccccn12 | –
23 | 396 | CC(C)(C)OC(=O)N[C@@H](Cc1ccccc1)C(=O)N[C@@H](Cc1cnc[nH]1)C(=O)N[C@@H](CC1CCCCC1)[C@@H](O)CSc1nnnn1CC(=O)O | –
24 | 448 | CC(C)(C)OC(=O)N[C@@H](Cc1ccccc1)C(=O)N[C@@H](Cc1cnc[nH]1)C(=O)N[C@@H](CC1CCCCC1)[C@@H](O)CSc1nnnn1CC(N)=O | –
